In ChEMBL document CHEMBL1156678, “A new class of analgesic agents toward prostacyclin receptor inhibition: synthesis, biological studies and QSAR analysis of 1-hydroxyl-2-substituted phenyl-4,4,5,5-tetramethylimidazolines” (Eur J Med Chem, 2008):

Key:
Mus musculus [1] = assay: Thrombotic toxicity in ICR mouse assessed as tail bleeding time at 1.3 mmol/kg, ip after 60 mins; format: organism-based; details: in vivo, 1 h
Procedure, shortened: (§1)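 Male ICR mice (25 ± 2 g) were kept one day on a 12/12 h light/dark cycle at 21 ± 2 °C. Each received a single i.p. dose of 1.30 mmol/kg in saline/DMSO/Tween-80 (0.2/0.01/0.02 ml), or the solvent only. The restrained mouse had 1 mm cut from the tail before dosing and at 5, 15, 30 and 60 min. Bleeding time (s) is reported as mean ± SD.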

[2] = Cardiovascular toxicity in rat aorta assessed as inhibition of noradrenaline-induced vasoconstriction at 5 mM relative to control; format: tissue-based; details: isolated rat aorta
Procedure, shortened: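 Rat aortic strips were contracted with noradrenaline, washed, stabilized for 30 min, and contracted again. At peak contraction, compound was added (final 5 × 10^-3 M) or vehicle alone. The relaxant response was recorded as percentage inhibition of the contraction.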

Mus musculus [3] = assay: Analgesic activity in ICR mouse assessed as pain threshold variation at 0.13 mmol/kg, ip after 30 mins by tail flick test relative to control; format: functional
Procedure, shortened: (§2)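 Male ICR mice (25 ± 2 g), kept on a 12/12 h light/dark cycle at 21 ± 2 °C for one day before use. Each received a single i.p. injection in 0.2 ml saline + 0.01 ml DMSO + 0.02 ml Tween-80. Vehicle-only mice served as controls. Basal tail-flick threshold was measured four times (BPT). Thresholds were then read every 30 min for 150 min. PTV = (post-dose threshold − BPT)/BPT. n = 10, x ± SD.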

Mus musculus [4] = assay: Analgesic activity in ICR mouse assessed as pain threshold variation at 0.13 mmol/kg, ip after 60 mins by tail flick test relative to control; format: functional; procedure, shortened: as §2
Mus musculus [5] = assay: Analgesic activity in ICR mouse assessed as pain threshold variation at 0.13 mmol/kg, ip after 90 mins by tail flick test relative to control; format: functional; procedure, shortened: as §2
Mus musculus [6] = assay: Analgesic activity in ICR mouse assessed as pain threshold variation at 0.13 mmol/kg, ip after 120 mins by tail flick test; format: functional; procedure, shortened: as §2
Mus musculus [7] = assay: Analgesic activity in ICR mouse assessed as pain threshold variation at 0.13 mmol/kg, ip after 150 mins by tail flick test; format: functional; procedure, shortened: as §2
Mus musculus [8] = assay: Thrombotic toxicity in ICR mouse assessed as tail bleeding time at 1.3 mmol/kg, ip after 5 mins; format: organism-based; details: in vivo; procedure, shortened: as §1
Mus musculus [9] = assay: Thrombotic toxicity in ICR mouse assessed as tail bleeding time at 1.3 mmol/kg, ip after 15 mins; format: organism-based; details: in vivo, 0.25 h; procedure, shortened: as §1
Mus musculus [10] = assay: Thrombotic toxicity in ICR mouse assessed as tail bleeding time at 1.3 mmol/kg, ip after 30 mins; format: organism-based; details: in vivo, 0.5 h; procedure, shortened: as §1

| Compound | Activity (Mus musculus [1]) | inhibition at 5000 µM [2] | Activity (Mus musculus [3]) | Activity (Mus musculus [4]) | Activity (Mus musculus [5]) | Activity (Mus musculus [6]) | Activity (Mus musculus [7]) | Activity (Mus musculus [8]) | Activity (Mus musculus [9]) | Activity (Mus musculus [10]) |
| --- | --- | --- | --- | --- | --- | --- | --- | --- | --- | --- |
| CC1(C)N=C(c2ccccc2)N(O)C1(C)C | 117 s | 22.9% | 43.67% | 37.68% | 37.07% | 37.41% | 35.48% | 117 s | 119 s | 118 s |
| COc1ccc(C2=NC(C)(C)C(C)(C)N2O)cc1 | 118 s | 19.7% | 64.55% | 76.13% | 66.49% | 65.23% | 46.74% | 119 s | 118 s | 118 s |
| COc1ccc(C2=NC(C)(C)C(C)(C)N2O)cc1OC | 118 s | 17.9% | 50.9% | 50.12% | 54.54% | 38.43% | 35.37% | 117 s | 117 s | 118 s |
| CC1(C)N=C(c2ccc3c(c2)OCO3)N(O)C1(C)C | 118 s | 21.9% | 58.82% | 68.46% | 67.15% | 59.77% | 60.22% | 120 s | 119 s | 119 s |
| CC1(C)N=C(c2ccccc2O)N(O)C1(C)C | 118 s | 22.9% | 50.76% | 49.93% | 68.27% | 73.13% | 67.3% | 118 s | 117 s | 119 s |
| CC1(C)N=C(c2cccc(O)c2)N(O)C1(C)C | 119 s | 46.3% | 50.69% | 59.38% | 59.94% | 77.78% | 72.88% | 117 s | 119 s | 118 s |
| CC1(C)N=C(c2ccc(O)cc2)N(O)C1(C)C | 119 s | 13.6% | 57.6% | 74.74% | 79.8% | 53.45% | 27.62% | 116 s | 118 s | 119 s |
| COc1ccc(C2=NC(C)(C)C(C)(C)N2O)cc1O | 119 s | 35.1% | 44.33% | 59.85% | 60.71% | 50.77% | 41.62% | 120 s | 118 s | 117 s |
